{"source": "ChEMBL document CHEMBL4680134", "about": "“Structural optimization of natural product nordihydroguaretic acid to discover novel analogues as AcrB inhibitors” (Eur J Med Chem, 2020)", "key": {"[1]": {"molecular_target": "T1, Multidrug efflux pump subunit AcrB (Escherichia coli (strain K12)) (UniProt P31224)", "T1 sequence (whole entry)": "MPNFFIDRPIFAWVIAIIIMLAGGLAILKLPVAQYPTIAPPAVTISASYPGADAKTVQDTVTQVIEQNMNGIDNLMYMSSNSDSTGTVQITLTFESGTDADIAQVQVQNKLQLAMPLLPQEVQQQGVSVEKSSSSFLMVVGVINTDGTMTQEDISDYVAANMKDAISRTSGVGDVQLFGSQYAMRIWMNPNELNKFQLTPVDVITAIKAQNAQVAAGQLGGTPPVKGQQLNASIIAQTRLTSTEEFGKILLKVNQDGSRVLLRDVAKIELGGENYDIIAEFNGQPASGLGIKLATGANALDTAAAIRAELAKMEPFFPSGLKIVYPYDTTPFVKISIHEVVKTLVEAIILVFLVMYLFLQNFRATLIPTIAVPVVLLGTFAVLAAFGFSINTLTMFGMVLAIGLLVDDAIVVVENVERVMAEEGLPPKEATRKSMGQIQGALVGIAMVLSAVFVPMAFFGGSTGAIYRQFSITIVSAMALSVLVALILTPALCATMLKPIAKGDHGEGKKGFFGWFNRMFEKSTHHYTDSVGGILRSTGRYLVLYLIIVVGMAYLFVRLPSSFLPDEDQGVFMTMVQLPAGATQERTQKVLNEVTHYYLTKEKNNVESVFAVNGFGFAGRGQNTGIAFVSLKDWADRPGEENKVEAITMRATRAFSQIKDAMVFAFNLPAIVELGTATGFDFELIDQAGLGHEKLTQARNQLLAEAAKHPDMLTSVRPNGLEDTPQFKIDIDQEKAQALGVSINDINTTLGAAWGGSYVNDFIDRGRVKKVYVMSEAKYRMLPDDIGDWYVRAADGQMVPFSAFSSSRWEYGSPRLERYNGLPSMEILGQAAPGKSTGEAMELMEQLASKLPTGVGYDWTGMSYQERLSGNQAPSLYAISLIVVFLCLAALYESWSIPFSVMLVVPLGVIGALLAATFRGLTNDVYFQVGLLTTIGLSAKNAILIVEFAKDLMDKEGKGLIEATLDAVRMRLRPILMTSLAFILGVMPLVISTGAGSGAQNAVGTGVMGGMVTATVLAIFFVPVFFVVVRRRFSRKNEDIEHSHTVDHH", "assay": "Inhibition of AcrB in Escherichia coli BW25113 assessed as potentiation of chloramphenicol induced antibacterial activity by measuring chloramphenicol MIC at 8 ug/ml measured after 18 hrs by checkerboard titration method (reference value: 8 ug/ml)", "settings": "dose 8.0 µg/ml"}, "[2]": {"molecular_target": "T1, Multidrug efflux pump subunit AcrB (Escherichia coli (strain K12))", "assay": "Inhibition of AcrB in Escherichia coli BW25113 assessed as potentiation of chloramphenicol induced antibacterial activity by measuring chloramphenicol MIC at 32 ug/ml measured after 18 hrs by checkerboard titration method (reference value: 8 ug/ml)", "settings": "dose 32.0 µg/ml"}, "[3]": {"molecular_target": "T1, Multidrug efflux pump subunit AcrB (Escherichia coli (strain K12))", "assay": "Inhibition of AcrB in Escherichia coli BW25113 assessed as reduction in glucose-induced nile red efflux at 50 to 100 uM preincubated for 15 mins followed by nile red addition and incubated for 3 hrs in shaker in presence of CCCP by fluorimetric analysis", "settings": "dose 50-100 µM, time 195.0 min", "method_in_brief": "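Whole-cell efflux: wild-type and ΔAcrB cells preloaded with Nile Red, with or without compound, before fluorescence readings. Efflux triggered at 100 s with 0.2% glucose and followed by fluorometry. The ΔAcrB strain marks maximal accumulation. Triplicate experiments with different cell batches.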"}, "[4]": {"molecular_target": "T1, Multidrug efflux pump subunit AcrB (Escherichia coli (strain K12))", "assay": "Inhibition of AcrB in Escherichia coli BW25113 assessed as potentiation of tetraphenylphosphonium induced antibacterial activity by measuring tetraphenylphosphonium MIC at 8 ug/ml measured after 18 hrs by checkerboard titration method (reference value: 1024 ug/ml)", "settings": "dose 8.0 µg/ml"}, "[5]": {"molecular_target": "T1, Multidrug efflux pump subunit AcrB (Escherichia coli (strain K12))", "assay": "Inhibition of AcrB in Escherichia coli BW25113 assessed as potentiation of tetraphenylphosphonium induced antibacterial activity by measuring tetraphenylphosphonium MIC at 16 ug/ml measured after 18 hrs by checkerboard titration method (reference value: 1024 ug/ml)", "settings": "dose 16.0 µg/ml"}, "[6]": {"molecular_target": "T1, Multidrug efflux pump subunit AcrB (Escherichia coli (strain K12))", "assay": "Inhibition of AcrB in Escherichia coli BW25113 assessed as potentiation of erythromycin induced antibacterial activity by measuring erythromycin MIC at 16 ug/ml measured after 18 hrs by checkerboard titration method (reference value: 64 ug/ml)", "settings": "dose 16.0 µg/ml"}, "[7]": {"molecular_target": "T1, Multidrug efflux pump subunit AcrB (Escherichia coli (strain K12))", "assay": "Inhibition of AcrB in Escherichia coli BW25113 assessed as potentiation of levofloxacin induced antibacterial activity by measuring levofloxacin MIC at 32 ug/ml measured after 18 hrs by checkerboard titration method (reference value: 0.06 ug/ml)", "settings": "dose 32.0 µg/ml"}, "[8]": {"molecular_target": "T1, Multidrug efflux pump subunit AcrB (Escherichia coli (strain K12))", "assay": "Inhibition of AcrB in Escherichia coli BW25113 assessed as potentiation of rifampicin induced antibacterial activity by measuring rifampicin MIC at 8 ug/ml measured after 18 hrs by checkerboard titration method (reference value: 16 ug/ml)", "settings": "dose 8.0 µg/ml"}, "[9]": {"molecular_target": "T1, Multidrug efflux pump subunit AcrB (Escherichia coli (strain K12))", "assay": "Inhibition of AcrB in Escherichia coli BW25113 assessed as potentiation of levofloxacin induced antibacterial activity by measuring levofloxacin MIC at 8 ug/ml measured after 18 hrs by checkerboard titration method (reference value: 0.06 ug/ml)", "settings": "dose 8.0 µg/ml"}, "[10]": {"molecular_target": "T1, Multidrug efflux pump subunit AcrB (Escherichia coli (strain K12))", "assay": "Inhibition of AcrB in Escherichia coli BW25113 assessed as potentiation of rifampicin induced antibacterial activity by measuring rifampicin MIC at 16 ug/ml measured after 18 hrs by checkerboard titration method (reference value: 16 ug/ml)", "settings": "dose 16.0 µg/ml"}, "[11]": {"molecular_target": "T1, Multidrug efflux pump subunit AcrB (Escherichia coli (strain K12))", "assay": "Inhibition of AcrB in Escherichia coli BW25113 assessed as potentiation of tetraphenylphosphonium induced antibacterial activity by measuring tetraphenylphosphonium MIC at 256 ug/ml measured after 18 hrs by checkerboard titration method (reference value: 1024 ug/ml)", "settings": "dose 256.0 µg/ml"}, "[12]": {"molecular_target": "T1, Multidrug efflux pump subunit AcrB (Escherichia coli (strain K12))", "assay": "Inhibition of AcrB in Escherichia coli BW25113 assessed as potentiation of chloramphenicol induced antibacterial activity by measuring chloramphenicol MIC at 256 ug/ml measured after 18 hrs by checkerboard titration method (reference value: 8 ug/ml)", "settings": "dose 256.0 µg/ml"}, "[13]": {"molecular_target": "T1, Multidrug efflux pump subunit AcrB (Escherichia coli (strain K12))", "assay": "Inhibition of AcrB in Escherichia coli BW25113 assessed as potentiation of erythromycin induced antibacterial activity by measuring erythromycin MIC at 64 ug/ml measured after 18 hrs by checkerboard titration method (reference value: 64 ug/ml)", "settings": "dose 64.0 µg/ml"}, "[14]": {"molecular_target": "T1, Multidrug efflux pump subunit AcrB (Escherichia coli (strain K12))", "assay": "Inhibition of AcrB in Escherichia coli BW25113 assessed as potentiation of levofloxacin induced antibacterial activity by measuring levofloxacin MIC at 256 ug/ml measured after 18 hrs by checkerboard titration method (reference value: 0.06 ug/ml)", "settings": "dose 256.0 µg/ml"}, "[15]": {"molecular_target": "T1, Multidrug efflux pump subunit AcrB (Escherichia coli (strain K12))", "assay": "Inhibition of AcrB in Escherichia coli BW25113 assessed as potentiation of chloramphenicol induced antibacterial activity by measuring chloramphenicol MIC at 64 ug/ml measured after 18 hrs by checkerboard titration method (reference value: 8 ug/ml)", "settings": "dose 64.0 µg/ml"}, "[16]": {"molecular_target": "T1, Multidrug efflux pump subunit AcrB (Escherichia coli (strain K12))", "assay": "Inhibition of AcrB in Escherichia coli BW25113 assessed as potentiation of erythromycin induced antibacterial activity by measuring erythromycin MIC at 256 ug/ml measured after 18 hrs by checkerboard titration method (reference value: 64 ug/ml)", "settings": "dose 256.0 µg/ml"}}, "note": "Activity calls are given as the source filed them. No cut-off for these calls is given here.", "data": [{"smiles": "Cc1ccc(C(=O)NCCc2ccc(O)c(O)c2)cc1", "values": [{"measurement": "MIC", "setting": "[1]", "value": 8, "unit": "µg/mL"}, {"measurement": "MIC", "setting": "[2]", "value": 8, "unit": "µg/mL"}, {"measurement": "inhibition", "setting": "[3]", "value": "Active"}, {"measurement": "MIC", "setting": "[4]", "value": 1020, "unit": "µg/mL"}, {"measurement": "MIC", "setting": "[5]", "value": 1020, "unit": "µg/mL"}, {"measurement": "MIC", "setting": "[6]", "value": 32, "unit": "µg/mL"}, {"measurement": "MIC", "setting": "[7]", "value": 0.06, "unit": "µg/mL"}, {"measurement": "MIC", "setting": "[8]", "value": 16, "unit": "µg/mL"}, {"measurement": "MIC", "setting": "[9]", "value": 0.06, "unit": "µg/mL"}, {"measurement": "MIC", "setting": "[10]", "value": 16, "unit": "µg/mL"}]}, {"smiles": "Oc1ccc(CCCCc2ccc(Br)cc2)cc1O", "values": [{"measurement": "MIC", "setting": "[11]", "value": 512, "unit": "µg/mL"}, {"measurement": "MIC", "setting": "[12]", "value": 8, "unit": "µg/mL"}, {"measurement": "MIC", "setting": "[13]", "value": 64, "unit": "µg/mL"}, {"measurement": "MIC", "setting": "[2]", "value": 8, "unit": "µg/mL"}, {"measurement": "inhibition", "setting": "[3]", "value": "Active"}, {"measurement": "MIC", "setting": "[14]", "value": 0.06, "unit": "µg/mL"}, {"measurement": "MIC", "setting": "[5]", "value": 1020, "unit": "µg/mL"}, {"measurement": "MIC", "setting": "[6]", "value": 64, "unit": "µg/mL"}, {"measurement": "MIC", "setting": "[15]", "value": 8, "unit": "µg/mL"}, {"measurement": "MIC", "setting": "[7]", "value": 0.06, "unit": "µg/mL"}, {"measurement": "MIC", "setting": "[16]", "value": 64, "unit": "µg/mL"}, {"measurement": "MIC", "setting": "[10]", "value": 16, "unit": "µg/mL"}]}]}
